Test results as given in ChEMBL document CHEMBL4261643, “Reducing the Lipophilicity of Perfluoroalkyl Groups by CF2-F/CF2-Me or CF3/CH3 Exchange” (J Med Chem, 2018).

Test system: not listed separately
Assay: Intrinsic clearance in human liver microsomes preincubated in presence of NADPH for 30 mins and measured up to 30 mins by LC-MS/MS analysis
Assay type: ADME, microsome
Settings: read-out: CLH
How it was run: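 Compound from DMSO stock was incubated with human liver microsomes plus NADPH at 37 °C. Aliquots taken at 0.7, 5.8, 11.6, 17.2, 22.7 and 30 min were quenched with cold acetonitrile and centrifuged at 4 °C. Substrate loss was measured by LC-MS/MS, and Clint is given in µL/min/mg. Six isoform-specific P450/FMO marker substrates were included in each run.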

SMILES	microsomal CLint [µL/min/mg]
CN(C)C(=O)CNCCc1cccc(OCC(F)(F)C(C)(F)F)c1.Cl	10
CN(C)C(=O)CNCCc1cccc(OCC(F)(F)C(F)(F)C(C)(F)F)c1.Cl	9
CN(C)C(=O)CNCCc1cccc(OCCCC(C)(F)F)c1.Cl	7
CCCCCOc1cccc(CCNCC(=O)N(C)C)c1.Cl	29
CN(C)C(=O)CNCCc1cccc(OCC(F)(F)C(F)(F)C(F)(F)F)c1.Cl	8
CN(C)C(=O)CNCCc1cccc(OCCC(C)(F)F)c1.Cl	7
CCCCOc1cccc(CCNCC(=O)N(C)C)c1.Cl	13

Test system: not listed separately
Assay: Intrinsic clearance in Han Wistar rat hepatocytes assessed as per million cells preincubated in presence of NADPH for 30 mins and measured up to 120 mins by LC-MS/MS analysis
Assay type: ADME, cell-based, Hepatocyte
Settings: read-out: CLH
How it was run: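 Cryopreserved Han Wistar rat hepatocytes at 1x10^6 cells/mL were incubated with compound from DMSO stock at 37 °C. Samples were taken at 0.5, 5, 15, 20, 30, 45, 60, 80, 100 and 120 min and quenched with cold acetonitrile. After centrifugation at 4 °C, substrate disappearance was followed by LC-MS/MS. Clint is expressed in µL/min/10^6 cells.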

SMILES	hepatocyte CLint [µL/min/1e6 cells]
CN(C)C(=O)CNCCc1cccc(OCC(F)(F)C(C)(F)F)c1.Cl	32
CN(C)C(=O)CNCCc1cccc(OCC(F)(F)C(F)(F)C(C)(F)F)c1.Cl	64
CN(C)C(=O)CNCCc1cccc(OCCCC(C)(F)F)c1.Cl	38
CCCCCOc1cccc(CCNCC(=O)N(C)C)c1.Cl	91
CN(C)C(=O)CNCCc1cccc(OCC(F)(F)C(F)(F)C(F)(F)F)c1.Cl	20
CN(C)C(=O)CNCCc1cccc(OCCC(C)(F)F)c1.Cl	34
CCCCOc1cccc(CCNCC(=O)N(C)C)c1.Cl	82

Test system: not listed separately
Assay: Partition coefficient, log D of the compound at pH 7.4 after 30 mins by shake-flask method
Assay type: physicochemical
Settings: octanol/water
How it was run: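 Octanol/pH 7.4 buffer shake-flask: compound in buffer plus octanol, shaken 30 min, then centrifuged. The aqueous layer was quantified by LC-UV against the solution before octanol addition to give D7.4. Runs were pools of 10 compounds including three QC compounds (cyclobenzaprine, nicardipine, caffeine).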

SMILES	logD at 0.5 h
CN(C)C(=O)CNCCc1cccc(OCC(F)(F)C(C)(F)F)c1.Cl	1.6
CN(C)C(=O)CNCCc1cccc(OCC(F)(F)C(F)(F)C(C)(F)F)c1.Cl	2.2
CN(C)C(=O)CNCCc1cccc(OCCCC(C)(F)F)c1.Cl	1.7
CCCCCOc1cccc(CCNCC(=O)N(C)C)c1.Cl	2.3
CN(C)C(=O)CNCCc1cccc(OCC(F)(F)C(F)(F)C(F)(F)F)c1.Cl	2.5
CN(C)C(=O)CNCCc1cccc(OCCC(C)(F)F)c1.Cl	1.1
CCCCOc1cccc(CCNCC(=O)N(C)C)c1.Cl	1.8

Test system: not listed separately
Assay: Fraction unbound in 10% human plasma after 18 hrs by LC-MS/MS analysis
Assay type: ADME, cell-free
Settings: not given
How it was run: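 Compound from DMSO stock was dialysed against buffer in 10% human plasma on a RED device for 18 h. Plasma and buffer samples were quantified by LC-MS/MS against a 7-point calibration curve in plasma. Samples were generally run in singlicate, in pools of up to 10 compounds. Propranolol, metoprolol and warfarin served as reference compounds in each run.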

SMILES	fraction unbound at 18 h
CN(C)C(=O)CNCCc1cccc(OCC(F)(F)C(C)(F)F)c1.Cl	0.51
CN(C)C(=O)CNCCc1cccc(OCC(F)(F)C(F)(F)C(C)(F)F)c1.Cl	0.25
CN(C)C(=O)CNCCc1cccc(OCCCC(C)(F)F)c1.Cl	0.49
CCCCCOc1cccc(CCNCC(=O)N(C)C)c1.Cl	0.23
CN(C)C(=O)CNCCc1cccc(OCC(F)(F)C(F)(F)C(F)(F)F)c1.Cl	0.2
CN(C)C(=O)CNCCc1cccc(OCCC(C)(F)F)c1.Cl	0.62
CCCCOc1cccc(CCNCC(=O)N(C)C)c1.Cl	0.45

Test system: not listed separately
Assay: Aqueous solubility of the compound in phosphate buffer at pH 7.4 after 24 hrs by shake-flask method
Assay type: physicochemical
Settings: not given
How it was run: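 Dried compound equilibrated in aqueous phosphate buffer, pH 7.4, for 24 h at 25 °C. The dissolved portion was separated from the remaining solid and quantified by UPLC/MS/MS. QC samples were included in each run.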

SMILES	solubility thermodynamic at 24 h [µM]
CN(C)C(=O)CNCCc1cccc(OCC(F)(F)C(C)(F)F)c1.Cl	929
CN(C)C(=O)CNCCc1cccc(OCC(F)(F)C(F)(F)C(C)(F)F)c1.Cl	946
CN(C)C(=O)CNCCc1cccc(OCCCC(C)(F)F)c1.Cl	1000
CCCCCOc1cccc(CCNCC(=O)N(C)C)c1.Cl	779
CN(C)C(=O)CNCCc1cccc(OCC(F)(F)C(F)(F)C(F)(F)F)c1.Cl	952
CN(C)C(=O)CNCCc1cccc(OCC(F)(F)C(F)(F)C(F)(F)C(F)(F)F)c1.Cl	955
CN(C)C(=O)CNCCc1cccc(OCCC(C)(F)F)c1.Cl	960
CCCCOc1cccc(CCNCC(=O)N(C)C)c1.Cl	782

Molecular target: hERG (KCNH2) (Homo sapiens, UniProt Q12809)
Assay: Inhibition of human ERG at 10 uM relative to cisapride
Settings: not given

hERG (KCNH2), sequence (Q12809 whole entry): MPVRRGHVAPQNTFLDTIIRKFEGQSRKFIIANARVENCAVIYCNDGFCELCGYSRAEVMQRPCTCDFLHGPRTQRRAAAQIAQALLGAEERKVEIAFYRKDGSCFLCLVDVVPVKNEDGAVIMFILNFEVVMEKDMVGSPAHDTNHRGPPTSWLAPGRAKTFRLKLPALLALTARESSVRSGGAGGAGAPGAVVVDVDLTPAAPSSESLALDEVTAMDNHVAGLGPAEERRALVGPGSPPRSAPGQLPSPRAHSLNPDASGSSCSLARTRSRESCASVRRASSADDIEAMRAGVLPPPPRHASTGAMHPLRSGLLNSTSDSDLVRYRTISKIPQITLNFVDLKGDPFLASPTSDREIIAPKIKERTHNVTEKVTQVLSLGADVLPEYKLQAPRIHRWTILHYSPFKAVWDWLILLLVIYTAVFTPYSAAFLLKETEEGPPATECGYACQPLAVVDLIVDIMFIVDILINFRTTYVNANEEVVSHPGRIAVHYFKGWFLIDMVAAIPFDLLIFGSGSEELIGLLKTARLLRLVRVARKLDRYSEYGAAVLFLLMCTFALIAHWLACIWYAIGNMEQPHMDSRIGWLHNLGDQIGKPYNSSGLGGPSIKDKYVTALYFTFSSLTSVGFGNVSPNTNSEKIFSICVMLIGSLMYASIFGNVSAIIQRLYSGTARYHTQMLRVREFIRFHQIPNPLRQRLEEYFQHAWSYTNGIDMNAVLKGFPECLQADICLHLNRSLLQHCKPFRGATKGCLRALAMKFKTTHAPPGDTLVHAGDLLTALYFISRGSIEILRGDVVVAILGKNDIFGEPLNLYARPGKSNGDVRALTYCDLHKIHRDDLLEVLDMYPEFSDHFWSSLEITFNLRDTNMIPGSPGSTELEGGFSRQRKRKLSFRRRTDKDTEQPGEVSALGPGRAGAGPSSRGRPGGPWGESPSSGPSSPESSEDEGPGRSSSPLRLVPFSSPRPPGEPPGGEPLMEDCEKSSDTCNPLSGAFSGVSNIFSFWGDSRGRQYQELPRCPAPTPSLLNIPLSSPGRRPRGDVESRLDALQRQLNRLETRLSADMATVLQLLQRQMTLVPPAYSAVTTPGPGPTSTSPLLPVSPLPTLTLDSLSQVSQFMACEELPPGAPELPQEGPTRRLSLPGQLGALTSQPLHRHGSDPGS

SMILES	inhibition at 10 µM [%]
CN(C)C(=O)CNCCc1cccc(OCC(F)(F)C(C)(F)F)c1.Cl	41
CN(C)C(=O)CNCCc1cccc(OCC(F)(F)C(F)(F)C(C)(F)F)c1.Cl	63
CN(C)C(=O)CNCCc1cccc(OCCCC(C)(F)F)c1.Cl	45
CCCCCOc1cccc(CCNCC(=O)N(C)C)c1.Cl	70
CN(C)C(=O)CNCCc1cccc(OCC(F)(F)C(F)(F)C(F)(F)F)c1.Cl	57
CN(C)C(=O)CNCCc1cccc(OCCC(C)(F)F)c1.Cl	35
CCCCOc1cccc(CCNCC(=O)N(C)C)c1.Cl	31
